In ChEMBL document CHEMBL1177710, “Structure-based drug design and optimization of mannoside bacterial FimH antagonists” (J Med Chem, 2010):

What was measured:
Escherichia coli [1] = test: Inhibition of Escherichia coli FimH-mediated hemagglutinination of guinea pig red blood cells assessed as drug level required for > 90% inhibition of hemagglutinination
[2] = Displacement of 5(6)-FAM-mannoside from Escherichia coli FimH by fluorescence polarization assay
[3] = Binding affinity to Escherichia coli FimH by surface plasmon resonance assay
Escherichia coli [4] = test: Ratio of alpha-D-heptylmannoside to compound inhibitory activity against Escherichia coli FimH-mediated hemagglutinination of guinea pig red blood cells
Escherichia coli [5] = test: Selectivity ratio of inhibition of Escherichia coli FimH-mediated hemagglutinination of guinea pig red blood cells to EC50 for Escherichia coli FimH
[6] = Binding affinity to Escherichia coli FimH by fluorescence polarization assay
Outline: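 Competitive fluorescence polarization/anisotropy assay. Compounds from 10 mM DMSO stocks were 2-fold serially diluted to 11 final concentrations of 0–10 μM, in duplicate plates. Mix: 200 nM FimH, 20 nM 5(6)-FAM-labelled mannoside tracer, 50 mM Tris, 100 mM NaCl, 1 mM EDTA, 5 μg BSA, 5 mM BME. Anisotropy was averaged over 100 readings/well and fitted to a one-site competition curve, with a mannoside positive control.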

| SMILES | Activity (Escherichia coli [1]) [µM] | EC50 [2] [nM] | also measured |
| --- | --- | --- | --- |
| OCc1ccccc1-c1ccc(O[C@H]2O[C@H](CO)[C@@H](O)[C@H](O)[C@@H]2O)cc1 | 16 | – | – |
| CC(=O)Nc1ccc(O[C@H]2O[C@H](CO)[C@@H](O)[C@H](O)[C@@H]2O)cc1 | 8 | 122 | – |
| COC(=O)c1ccc(-c2ccc(O[C@H]3O[C@H](CO)[C@@H](O)[C@H](O)[C@@H]3O)cc2)cc1 | 4 | 59 | – |
| COC(=O)c1cc2cc(O[C@H]3O[C@H](CO)[C@@H](O)[C@H](O)[C@@H]3O)ccc2s1 | 2 | – | – |
| CCCCCCCO[C@H]1O[C@H](CO)[C@@H](O)[C@H](O)[C@@H]1O | 15 | 89 | Kd [3]: 5 nM |
| O=C(NCCOCCOCCNC(=O)c1cccc(-c2ccc(O[C@H]3O[C@H](CO)[C@@H](O)[C@H](O)[C@@H]3O)cc2)c1)c1cccc(-c2ccc(O[C@H]3O[C@H](CO)[C@@H](O)[C@H](O)[C@@H]3O)cc2)c1 | – | – | Ratio (Escherichia coli [4]): 8 |
| O=C(O)c1cccc(-c2ccc(O[C@H]3O[C@H](CO)[C@@H](O)[C@H](O)[C@@H]3O)cc2)c1 | 4 | 99 | – |
| NC(=O)c1ccccc1-c1ccc(O[C@H]2O[C@H](CO)[C@@H](O)[C@H](O)[C@@H]2O)cc1 | 6 | – | – |
| OC[C@H]1O[C@H](OCc2ccccc2)[C@@H](O)[C@@H](O)[C@@H]1O | – | 187 | – |
| OC[C@H]1O[C@H](Oc2ccc(-c3ccccc3O)cc2)[C@@H](O)[C@@H](O)[C@@H]1O | 8 | – | – |
| OC[C@H]1O[C@H](Oc2ccc(-c3cccnc3)cc2)[C@@H](O)[C@@H](O)[C@@H]1O | 2 | – | – |
| COC(=O)c1cc2ccc(O[C@H]3O[C@H](CO)[C@@H](O)[C@H](O)[C@@H]3O)cc2s1 | 2 | – | – |
| COC(=O)c1ccc(-c2cccc(O[C@H]3O[C@H](CO)[C@@H](O)[C@H](O)[C@@H]3O)c2)cc1 | 6 | – | – |
| OCc1cccc(-c2ccc(O[C@H]3O[C@H](CO)[C@@H](O)[C@H](O)[C@@H]3O)cc2)c1 | 3 | – | – |
| COC(=O)Cc1ccc(O[C@H]2O[C@H](CO)[C@@H](O)[C@H](O)[C@@H]2O)cc1 | 30 | – | – |
| COC(=O)c1cc(C(=O)OC)cc(-c2ccc(O[C@H]3O[C@H](CO)[C@@H](O)[C@H](O)[C@@H]3O)cc2)c1 | 0.15 | 77 | Selectivity ratio (Escherichia coli [5]): 2 |
| COC(=O)c1ccc(O[C@H]2O[C@H](CO)[C@@H](O)[C@H](O)[C@@H]2O)cc1 | 8 | 64 | – |
| OC[C@H]1O[C@H](Oc2ccc(-c3ccncc3)cc2)[C@@H](O)[C@@H](O)[C@@H]1O | 2 | – | – |
| N#Cc1ccc(-c2ccc(O[C@H]3O[C@H](CO)[C@@H](O)[C@H](O)[C@@H]3O)cc2)cc1 | 8 | – | – |
| COc1ccc(O[C@H]2O[C@H](CO)[C@@H](O)[C@H](O)[C@@H]2O)cc1 | 8 | – | – |
| OC[C@H]1O[C@H](Oc2ccccc2)[C@@H](O)[C@@H](O)[C@@H]1O | 30 | 114 | – |

| SMILES | Activity (Escherichia coli [1]) [µM] | EC50 [2] [nM] | also measured |
| --- | --- | --- | --- |
| COC(=O)c1cc(O[C@H]2O[C@H](CO)[C@@H](O)[C@H](O)[C@@H]2O)cc(C(=O)OC)c1 | 2 | 91 | – |
| O=C(O)c1cc(C(=O)O)cc(-c2ccc(O[C@H]3O[C@H](CO)[C@@H](O)[C@H](O)[C@@H]3O)cc2)c1 | 2 | – | – |
| OC[C@H]1O[C@H](Oc2ccc3ccccc3c2)[C@@H](O)[C@@H](O)[C@@H]1O | 6 | – | – |
| CS(=O)(=O)Nc1ccccc1-c1ccc(O[C@H]2O[C@H](CO)[C@@H](O)[C@H](O)[C@@H]2O)cc1 | 12 | – | – |
| CNC(=O)c1cccc(-c2ccc(O[C@H]3O[C@H](CO)[C@@H](O)[C@H](O)[C@@H]3O)cc2)c1 | 1 | 75 | – |
| N#Cc1cccc(-c2ccc(O[C@H]3O[C@H](CO)[C@@H](O)[C@H](O)[C@@H]3O)cc2)c1 | 1 | – | – |
| O=[N+]([O-])c1ccc(O[C@H]2O[C@H](CO)[C@@H](O)[C@H](O)[C@@H]2O)cc1 | 31 | – | – |
| COC(=O)c1cccc(-c2ccc(O[C@H]3O[C@H](CO)[C@@H](O)[C@H](O)[C@@H]3O)cc2)c1 | 1 | 52 | – |
| N#Cc1ccccc1-c1ccc(O[C@H]2O[C@H](CO)[C@@H](O)[C@H](O)[C@@H]2O)cc1 | 2 | – | – |
| O=[N+]([O-])c1ccc(-c2ccc(O[C@H]3O[C@H](CO)[C@@H](O)[C@H](O)[C@@H]3O)cc2)cc1 | 2 | – | – |
| CC(=O)Nc1cccc(O[C@H]2O[C@H](CO)[C@@H](O)[C@H](O)[C@@H]2O)c1 | 12 | 160 | – |
| O=C(O)c1cc(C(=O)NCCCCO[C@H]2O[C@H](CO)[C@@H](O)[C@H](O)[C@@H]2O)cc(-c2c3ccc(=O)cc-3oc3cc(O)ccc23)c1 | 125 | – | Kd [6]: 170 nM |
| OC[C@H]1O[C@H](Oc2cccc(Cl)c2)[C@@H](O)[C@@H](O)[C@@H]1O | 8 | – | – |
| CNC(=O)c1cc(C(=O)NC)cc(-c2ccc(O[C@H]3O[C@H](CO)[C@@H](O)[C@H](O)[C@@H]3O)cc2)c1 | 0.37 | 87 | Selectivity ratio (Escherichia coli [5]): 4 |
| O=C1Cc2cc(O[C@H]3O[C@H](CO)[C@@H](O)[C@H](O)[C@@H]3O)ccc2O1 | 8 | – | – |
| Cc1ccc(O[C@H]2O[C@H](CO)[C@@H](O)[C@H](O)[C@@H]2O)cc1 | 8 | – | – |
| OC[C@H]1O[C@H](Oc2ccc(-c3cccc(O)c3)cc2)[C@@H](O)[C@@H](O)[C@@H]1O | 4 | – | – |
| COC(=O)c1cccc(O[C@H]2O[C@H](CO)[C@@H](O)[C@H](O)[C@@H]2O)c1 | 6 | 84 | – |
| CC(=O)Oc1cccc(O[C@H]2O[C@H](CO)[C@@H](O)[C@H](O)[C@@H]2O)c1 | 16 | – | – |
| O=C(NCCOCCNC(=O)c1cccc(-c2ccc(O[C@H]3O[C@H](CO)[C@@H](O)[C@H](O)[C@@H]3O)cc2)c1)c1cccc(-c2ccc(O[C@H]3O[C@H](CO)[C@@H](O)[C@H](O)[C@@H]3O)cc2)c1 | 0.75 | – | – |
| OC[C@H]1O[C@H](Oc2ccc(Cl)cc2)[C@@H](O)[C@@H](O)[C@@H]1O | 32 | – | – |

| SMILES | Activity (Escherichia coli [1]) [µM] | EC50 [2] [nM] | also measured |
| --- | --- | --- | --- |
| OC[C@H]1O[C@H](Oc2ccccc2Cl)[C@@H](O)[C@@H](O)[C@@H]1O | 4 | – | – |
| CC(=O)Nc1ccccc1O[C@H]1O[C@H](CO)[C@@H](O)[C@H](O)[C@@H]1O | 125 | – | – |
| O=C(O)c1cccc(O[C@H]2O[C@H](CO)[C@@H](O)[C@H](O)[C@@H]2O)c1 | 60 | – | – |
| O=C(c1ccccc1)c1cccc(O[C@H]2O[C@H](CO)[C@@H](O)[C@H](O)[C@@H]2O)c1 | 8 | – | – |
| N#Cc1ccc(O[C@H]2O[C@H](CO)[C@@H](O)[C@H](O)[C@@H]2O)cc1 | 30 | – | – |
| N#Cc1cccc(O[C@H]2O[C@H](CO)[C@@H](O)[C@H](O)[C@@H]2O)c1 | 23 | 162 | – |
| O=c1[nH]c2ccc(O[C@H]3O[C@H](CO)[C@@H](O)[C@H](O)[C@@H]3O)cc2o1 | 4 | – | – |
| OCc1ccc(-c2ccc(O[C@H]3O[C@H](CO)[C@@H](O)[C@H](O)[C@@H]3O)cc2)cc1 | 6 | – | – |
| N#Cc1ccccc1O[C@H]1O[C@H](CO)[C@@H](O)[C@H](O)[C@@H]1O | 6 | – | – |
| CC(=O)Nc1cccc(-c2ccc(O[C@H]3O[C@H](CO)[C@@H](O)[C@H](O)[C@@H]3O)cc2)c1 | 2 | 70 | – |
| CNS(=O)(=O)c1cccc(-c2ccc(O[C@H]3O[C@H](CO)[C@@H](O)[C@H](O)[C@@H]3O)cc2)c1 | 1 | – | – |
| CS(=O)(=O)Nc1cccc(-c2ccc(O[C@H]3O[C@H](CO)[C@@H](O)[C@H](O)[C@@H]3O)cc2)c1 | 2 | 97 | – |
| NC(=O)c1cccc(O[C@H]2O[C@H](CO)[C@@H](O)[C@H](O)[C@@H]2O)c1 | 16 | – | – |
| CCCCO[C@H]1O[C@H](CO)[C@@H](O)[C@H](O)[C@@H]1O [BUTYLALPHAMAN] | 125 | 245 | Kd [3]: 151 nM |
| O=[N+]([O-])c1cccc(O[C@H]2O[C@H](CO)[C@@H](O)[C@H](O)[C@@H]2O)c1 | 16 | – | – |
| CNS(=O)(=O)c1ccccc1-c1ccc(O[C@H]2O[C@H](CO)[C@@H](O)[C@H](O)[C@@H]2O)cc1 | 4 | – | – |
| COc1cccc(-c2ccc(O[C@H]3O[C@H](CO)[C@@H](O)[C@H](O)[C@@H]3O)cc2)c1 | 1.5 | – | – |
| NC(=O)c1ccc(O[C@H]2O[C@H](CO)[C@@H](O)[C@H](O)[C@@H]2O)cc1 | 15 | – | – |
| NC(=O)c1cccc(-c2ccc(O[C@H]3O[C@H](CO)[C@@H](O)[C@H](O)[C@@H]3O)cc2)c1 | 2 | 78 | – |
